{"data": "Measured values of several laboratories", "target": "Aurora kinase B (AURKB, Homo sapiens, UniProt Q96GD4)", "effect on": "enzyme activity", "note": "Each line is one published result; the experiments were not run side by side."}
{"Compound": "CCCOc1ccc(OC)c(F)c1C(=O)c1ccc(C(=O)N[C@@H]2CNC[C@H]2NC(=O)c2ccc3[nH]ncc3c2)cc1", "action": "inhibitor", "concentration": "10 µM", "remaining activity": "10%"}
{"Compound": "O=C(NCCCNc1nc(Nc2cccc(NC(=O)N3CCCC3)c2)ncc1I)c1cccs1", "action": "inhibitor", "method": "radiometric", "concentration": "1 µM", "remaining activity": "3%"}
{"Compound": "CC(C)(O)[C@H]1CC[C@H](Nc2ccc3ncc(-c4cccc(C(F)(F)F)c4)n3n2)CC1", "action": "inhibitor", "concentration": "1 µM", "remaining activity": "82.1%"}
{"Compound": "Cn1c(=O)n(-c2ccc(C(C)(C)C#N)cc2)c2c3cc(-c4cnc5ccccc5c4)ccc3ncc21", "action": "inhibitor", "concentration": "10 µM", "remaining activity": "101%"}
{"Compound": "Cc1sc(C(=O)NC2COC2)cc1-n1cc(NC(=O)Nc2c(F)cccc2Cl)cn1", "action": "inhibitor", "concentration": "10 µM", "remaining activity": "96.4%"}
{"Compound": "Cc1nn(CC(F)(F)F)cc1Nc1nccc(NCCCNC(=O)C2CCC2)n1", "action": "inhibitor", "method": "radiometric", "concentration": "1 µM", "remaining activity": "90%"}
{"Compound": "O=c1cc(-c2cccc3c2Sc2ccccc2S3)oc(N2CCOCC2)c1", "action": "inhibitor", "concentration": "0.5 µM", "remaining activity": "95.8%"}
{"Compound": "CCN(CC)c1ccc(C2=NNC(=O)CC2C)cc1[N+](=O)[O-] (stereo not shown)", "action": "inhibitor", "concentration": "10 µM", "remaining activity": "118%"}
{"Compound": "O=C(Nc1cnn(-c2csc(C(=O)NC3COC3)c2)c1)Nc1ccccc1Cl", "action": "inhibitor", "concentration": "5 µM", "remaining activity": "93%"}
{"Compound": "Cc1nn(CC(F)(F)F)cc1Nc1nccc(NCc2ccc(S(N)(=O)=O)cc2)n1", "action": "inhibitor", "method": "radiometric", "concentration": "1 µM", "remaining activity": "82%"}
{"Compound": "COc1cc(Nc2cnc(C#N)c(O[C@H](C)CN(C)C)n2)ncc1-c1cnn(C)c1", "action": "inhibitor", "method": "radiometric", "concentration": "1 µM", "remaining activity": "42%"}
{"Compound": "O=C(NCCCNc1nc(Nc2cccc(NC(=O)N3CCCC3)c2)ncc1Br)C1CCC1", "action": "inhibitor", "method": "radiometric", "concentration": "1 µM", "remaining activity": "5%"}
{"Compound": "CS(=O)(=O)CCNCc1ccc(-c2ccc3ncnc(Nc4ccc(OCc5cccc(F)c5)c(Cl)c4)c3c2)o1", "concentration": "0.5 µM", "remaining activity": "98.4%"}
{"Compound": "CC(C)(C)c1nc2c(s1)c1nc(N)ncc1c1ccc(NS(=O)(=O)c3c(F)cccc3F)c(F)c12", "action": "inhibitor", "method": "radiometric", "concentration": "1 µM", "remaining activity": "90%"}
{"Compound": "Nc1nc(Nc2ccccc2)sc1C(=O)c1c(F)cccc1F", "action": "inhibitor", "concentration": "10 µM", "remaining activity": "24%"}
{"Compound": "NS(=O)(=O)c1ccc(CNc2ccnc(Nc3cccc(NC(=O)N4CCCC4)c3)n2)cc1", "action": "inhibitor", "method": "radiometric", "concentration": "1 µM", "remaining activity": "53%"}
{"Compound": "Nc1ncnc2occ(-c3ccc(NC(=O)Nc4cc(C(F)(F)F)ccc4F)cc3)c12", "action": "inhibitor", "concentration": "20 µM", "remaining activity": "0.1%"}
{"Compound": "Cc1nn(CC(F)(F)F)cc1Nc1ncc(C2CC2)c(NCc2ccc(S(N)(=O)=O)cc2)n1", "action": "inhibitor", "method": "radiometric", "concentration": "1 µM", "remaining activity": "102%"}
{"Compound": "O=C1NC(=O)c2cc(Nc3ccc(F)cc3)c(Nc3ccc(F)cc3)cc21", "action": "inhibitor", "concentration": "0.5 µM", "remaining activity": "99.7%"}
